An excerpt weighted towards active compounds, which were near 3% of everything screened.
NPR2 activator – GC-B (human) receptor activation; P20594; HEK293-GC-B cells, CNP EC30, cGMP TR-FRET; 0% at EC30 CNP, 100% saturating CNP; activation, % at 10 µM; hit rate 0.11% among 370,000; AID 1920062;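 active = activation at 10 µM reaching about 35% in either raw or pattern-adjusted values, limit read from the data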
Target sequence (P20594 whole entry, looked up): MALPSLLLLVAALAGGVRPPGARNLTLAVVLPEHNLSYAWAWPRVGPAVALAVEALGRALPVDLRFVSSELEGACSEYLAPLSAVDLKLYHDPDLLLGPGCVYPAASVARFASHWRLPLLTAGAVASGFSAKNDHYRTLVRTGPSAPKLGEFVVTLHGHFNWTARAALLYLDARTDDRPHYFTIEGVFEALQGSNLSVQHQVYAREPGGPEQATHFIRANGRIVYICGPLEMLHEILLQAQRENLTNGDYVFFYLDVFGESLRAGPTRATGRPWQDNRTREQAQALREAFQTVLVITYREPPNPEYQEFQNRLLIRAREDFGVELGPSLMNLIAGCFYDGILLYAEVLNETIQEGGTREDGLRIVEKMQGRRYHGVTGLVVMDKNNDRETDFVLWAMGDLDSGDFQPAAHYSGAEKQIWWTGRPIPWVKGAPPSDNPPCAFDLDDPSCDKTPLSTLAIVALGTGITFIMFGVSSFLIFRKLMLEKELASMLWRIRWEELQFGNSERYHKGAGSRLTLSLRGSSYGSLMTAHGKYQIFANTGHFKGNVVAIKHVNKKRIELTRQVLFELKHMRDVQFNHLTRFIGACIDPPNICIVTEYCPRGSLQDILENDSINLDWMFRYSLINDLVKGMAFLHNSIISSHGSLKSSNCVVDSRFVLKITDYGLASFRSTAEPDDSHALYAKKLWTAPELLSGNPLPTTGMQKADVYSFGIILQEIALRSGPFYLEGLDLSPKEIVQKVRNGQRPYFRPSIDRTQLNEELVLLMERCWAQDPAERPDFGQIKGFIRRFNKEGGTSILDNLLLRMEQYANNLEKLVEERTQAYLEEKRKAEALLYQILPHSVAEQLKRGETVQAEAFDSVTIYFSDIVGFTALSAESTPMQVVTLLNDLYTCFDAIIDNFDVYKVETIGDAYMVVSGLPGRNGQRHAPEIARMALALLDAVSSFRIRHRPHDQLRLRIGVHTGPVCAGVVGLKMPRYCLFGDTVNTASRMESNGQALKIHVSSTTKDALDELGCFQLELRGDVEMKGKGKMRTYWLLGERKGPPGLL
GASC-1 inh – blocks human GASC-1 demethylase activity. Q9H3R0. GST-JMJD2C(1-420) H3K9me3 demethylation, DELFIA europium. inhibition, % at 2.35 µM. hit rate 0.069% among 330,000;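 active = more than half of a compound's replicate wells show inhibition beyond 50%, single wells judged on their own value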;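 also: signal counts dimethyl H3K9 product captured on neutravidin plate; 0% = median of DMSO wells and 100% = 0.3 times that DMSO median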
Lipid droplet – modulators of hepatic lipid droplet formation; AML12 mouse hepatocytes, oleate lipid droplets, BODIPY imaging; inhibition, % at 6.5 µM; hit rate 0.4% among 240,000; AID 1656;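 active = lipid droplet intensity inhibited by at least 50%, with more than 500 cells counted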
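Material – AML12 mouse liver cells · Also added – oleate loading, 100 µM · Compound dosing – 6.5 µM single-point dosing · Times – overnight treatment with compound plus oleate · Measured by – fluorescence imaging, 20x objective, two fields per well · Read-out – percent inhibition of filter-corrected integrated lipid droplet intensity per well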
NR3A LBD binder – modulators (binders) of human NR3A ligand-binding domain; hit rate 2.5% among 340,000; Tm shift relative to glycine control, % at 25 µM; NR3A LBD differential scanning fluorimetry, Tm shift; 0% = protein alone, 100% = glycine-bound protein;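 active = melting temperature shift of at least 10% of the positive control shift, at one fixed dose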
GC-A act – GC-A (human) enzyme activation | P16066 | HEK293 GC-A cells, cGMP TR-FRET, EC30 ANP; 0% at EC30 ANP, 100% saturating ANP | activation, % at 10 µM | hit rate 0.14% among 370,000 | AID 1671463; in the data active = activation above about 40%
aDG glyco up – increases alpha dystroglycan glycosylation. Pro5-aDG cells, alpha-DG glycosylation AlphaScreen (IIH6); 0% Pro5, 100% B10-LARGE cell signal. activation, % at 10 µM. hit rate 0.22% among 360,000;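 active = activation of at least 8% versus controls, or a plate z-score of at least 8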;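 also: Pro5 are CHO cells carrying HIG-tagged alpha-DG that lacks glycosylation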
Numbers without * were called inactive; i = inactive; · = not tested or not shown.

SMILES	NPR2 activator	GASC-1 inh	Lipid droplet	NR3A LBD binder	GC-A act	aDG glyco up
O=C(CN1CCN(Cc2ccccc2Cl)CC1)N=Nc1c(O)[nH]c2ccccc12	2	-6	12	-1	6	0
Cc1ccc(-c2nc3cc(NS(=O)(=O)c4ccc(C)cc4)ccc3o2)cc1	-2	30	-3	12*	6	0
COc1ccc(OC)c2c(=O)cc(C(=O)O)[nH]c12	-1	6	-5	1	2	0
Cc1ccccc1-c1nnc(SCc2ccccc2F)o1	2	0	·	10*	0	0
CCOc1ccc(-c2c(C(=O)N/N=C/c3ccc(O)cc3)nnn2-c2nonc2N)cc1	3	-18	28	8	0	0
COc1ccc(-c2cc(C#N)nc(Oc3ccc(Cl)cc3)n2)cc1	-2	-4	-3	-10	5	0
O=C(CSc1nc(N2CCOCC2)nc(N2CCOCC2)n1)Nc1ccc([N+](=O)[O-])cc1	-13	13	-10	0	-18	0
Cc1c(C(=O)Nc2nccs2)sc2nc(-c3cccs3)cc(C(F)(F)F)c12	-4	-2	·	28*	0	0
CCOc1ccc(CNC(=O)CCCn2nc(CC)n3c(cc4occc43)c2=O)cc1	-6	-5	-2	1	2	0
CC1=C(C)C(=O)C(N2CCOCC2)=CC1=O	-5	-21	-2	-1	-11	5.3*
CCOCCCNC(=O)CCS(=O)(=O)Cc1ccc(C)cc1	-3	-5	·	1	1	0
O=C(CCc1nc2cccnc2n1Cc1ccccc1)NCCc1ccc(Cl)cc1	-1	-5	·	11*	-9	0
Nc1cc2c(cc1Br)-c1ccccc1C2=NO	-11	·	·	31*	-2	2
Cc1ccc(S(=O)(=O)N(C)C)cc1NC(=O)COC(=O)C1CCCC1	4	8	·	21*	-2	0
CCOc1ccc(Br)cc1C(=O)N/N=C/c1c[nH]c2ccccc12	0	-1	·	10*	-7	0
Cn1ncc2c(Nc3ccccc3Br)ncnc21	-1	1	-6	14*	3	0
Cc1ccc(N=CC=C2OC(C)(C)C(C)(C)O2)c(C)c1	4	0	4	15*	0	0
O=C(Nc1ccccc1)c1ccccc1NS(=O)(=O)c1ccc(Cl)s1	15	2	-48	22*	8	1
O=C(O)c1cc(S(=O)(=O)Nc2ccc3cn[nH]c3c2)ccc1Cl	5	-4	·	5	2	0
Cc1cc(C(C)(C)C)cc(S(=O)(=O)Nc2ccc(O)c(C(=O)O)c2)c1C	2	0	-1	-8	0	0
COc1ccc(CNC(=O)CN2CCN(S(=O)(=O)c3cc(Br)ccc3Br)CC2)cc1OC	-4	·	·	-1	-2	0
CCOC(=O)C1=C(c2ccccc2)NC(=S)NC1c1cccc([N+](=O)[O-])c1 (stereo not drawn)	-6	-7	24	14*	-12	0
Cc1cc(NC(=O)/C=C/c2ccc(F)cc2)n(-c2nc3ccccc3[nH]2)n1	-6	-8	2	12*	15	0
COCC#Cc1ccc(CC[C@H]2O[C@H]3CC[C@H](CO)O[C@H]3C[C@H]2n2cc(C(C)(C)O)nn2)cc1	4	·	·	·	6	·
O=C(NC(=S)Nc1cnc2ccccc2c1)c1ccccc1	-3	-4	10	-6	5	0
SMILES	NPR2 activator	GASC-1 inh	Lipid droplet	NR3A LBD binder	GC-A act	aDG glyco up
CCOC(=O)c1c(C)n(C)c2cc(-c3cccc(C(F)(F)F)c3)c(O)cc12	-4	-1	18	13*	0	0
O=C(Nc1ccc(-c2nc3ccccc3[nH]2)cc1)c1ccccc1NS(=O)(=O)c1ccc(F)cc1	5	7	8	30*	3	0
C[C@@H]1C[C@H]2[C@@H](C)C(=O)N3[C@H](c4ccccc4)[C@H](C)C[C@H]3[C@@H](C)C(=O)N2[C@@H]1c1ccccc1	5	·	·	·	3	·
C/C(=N\NC(=O)c1nnn(-c2nonc2N)c1C(C)C)c1cc(C)sc1C	-8	7	-19	-12	-10	0
Cc1ccc2c(c1)[C@@H]1CN(C)CC[C@@H]1N2S(=O)(=O)c1ccc(F)cc1	-2	-5	·	14*	-2	0
Cc1ccc(C)c(OCC(=O)Nc2ccc3c(c2)OCO3)c1C	-5	0	0	0	1	0
O=C(Nc1ccccc1C(F)(F)F)OC1CCC12CCC(c1ccccc1)CC2 (stereo not drawn)	-12	·	·	·	-5	·
CS(=O)(=O)c1ccc2nc(NC(=O)c3cc([N+](=O)[O-])cc([N+](=O)[O-])c3)sc2c1	1	0	17	-6	-1	0
Oc1ccccc1C1NN=C(c2ccccc2)S1 (stereo not drawn)	1	3	-13	19*	3	0
CCOC(=O)C1=CC[C@@H](c2ccccc2C(F)(F)F)N(S(=O)(=O)c2ccc(C)cc2)[C@H]1c1ccc(C#N)cc1	-4	·	·	·	-1	0
Cc1ccc(-c2[nH]nc(N)c2N=Nc2ccccc2C)cc1	-4	4	·	44*	-4	0
COc1ccc(CN2C(=O)CCCC2(C)c2nnnn2-c2c(C)cccc2C)cc1OC (stereo not drawn)	-1	·	·	·	-1	·
N#CCCn1cc(/C=C(\C#N)c2nc3ccccc3s2)c(-c2ccc(F)cc2)n1	62*	-6	-1	-9	-1	0
CCC(NC(=O)CCCN1C(=O)COc2ccc(C)cc21)c1ccccc1 (stereo not drawn)	-3	·	·	·	-3	·
Cc1ccc(C(=O)Nc2ccc(Br)c(C(F)(F)F)c2)cc1	-1	-1	·	10*	-5	0
O=C(Nc1nc2ccc(SC(F)F)cc2s1)c1ccc(NS(=O)(=O)c2ccc(F)c(F)c2)cc1	-3	9	-4	47*	8	0
COc1ccc(N2C(=O)N3[C@H](c4cccc(C)c4)[C@@H]4C(=O)N(Cc5ccccc5)C(=O)[C@@H]4[C@]3(Cc3ccccc3)C2=O)cc1	-3	-25	4	4	0	·
FC(F)(F)c1cc(CNC2CCC23CCCCC3)ccc1Cl (stereo not drawn)	0	·	·	·	0	·
CCCCOC(=O)c1nc(Cl)c(Cl)c(N)c1Cl	-2	-8	-22	13*	2	0
CCOc1ccc(/C=N/NC(=O)c2[nH]c3ccc(C)cc3c2C)cc1	1	-4	-5	26*	-1	0
COc1cc(/C=C2\SC(=O)N(c3ccc(O)cc3)C2=O)cc(OC)c1OC	2	-4	2	-2	1	0

Screens deposited in PubChem by several laboratories.
